Test results reported in ChEMBL document CHEMBL1212805, “Evaluation of WLBU2 peptide and 3-O-octyl-sn-glycerol lipid as active ingredients for a topical microbicide formulation targeting Chlamydia trachomatis” (Antimicrob Agents Chemother, 2010).
The source made the active and inactive calls.

What was measured:
Chlamydia trachomatis [1] = experiment: Antibacterial activity against Chlamydia trachomatis serovar L2 after 120 mins by MCC assay in presence of simulated vaginal fluid; assay type: functional; details: serovar L2, 2 h
How it was run: (§1)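 C. trachomatis serovar EBs (5 × 10⁶ IFU/ml) diluted in 100% VFS (zinc-free for SFS), 100% SFS or 10% HSA, mixed 1:1 with five 4-fold SPG dilutions (final 60 μM/30 mM top; 50% VFS, 50% SFS, 5% HSA). After 5 or 120 min, diluted 1:40, inoculated onto McCoy monolayers. Inclusions stained with anti-LPS/FITC after 36–48 h. Inhibition versus no-drug control in the same fluid; MCC is complete inhibition.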

Chlamydia trachomatis [2] = experiment: Antibacterial activity against Chlamydia trachomatis serovar E after 5 mins by MCC assay in presence of simulated seminal fluid; assay type: functional; how it was run: as §1
Chlamydia trachomatis [3] = experiment: Antibacterial activity against Chlamydia trachomatis serovar D after 5 mins by MCC assay in presence of simulated seminal fluid; assay type: functional; how it was run: as §1
Chlamydia trachomatis [4] = experiment: Antibacterial activity against Chlamydia trachomatis serovar E after 5 mins by MCC assay in presence of simulated human serum albumin; assay type: functional; how it was run: as §1
Chlamydia trachomatis [5] = experiment: Antibacterial activity against Chlamydia trachomatis serovar L2 after 5 mins by MCC assay in presence of simulated vaginal fluid; assay type: functional; details: serovar L2, 5 min; how it was run: as §1
Chlamydia trachomatis [6] = experiment: Antibacterial activity against Chlamydia trachomatis serovar D after 120 mins by MCC assay in presence of simulated vaginal fluid; assay type: functional; details: 2 h; how it was run: as §1
Chlamydia trachomatis [7] = experiment: Antibacterial activity against Chlamydia trachomatis serovar D after 5 mins by MCC assay in presence of simulated vaginal fluid; assay type: functional; how it was run: as §1
Chlamydia trachomatis [8] = experiment: Antibacterial activity against Chlamydia trachomatis serovar L2 after 5 mins by MCC assay in presence of simulated seminal fluid; assay type: functional; details: serovar L2, 5 min; how it was run: as §1
Chlamydia trachomatis [9] = experiment: Antibacterial activity against Chlamydia trachomatis serovar D at 1.88 mM at pH 4 after 5 mins by MCC assay in presence of sucrose- phosphate-glutamate buffer; assay type: functional, organism-based; details: in the assay text read “after 120 mins” for “after 5 mins”
How it was run: (§2)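 Compounds and EBs were each diluted in SPG at pH 4, 5.5, 7 or 8 and mixed 1:1, so exposure pH was constant. Five 4-fold dilutions were used (top 60 μM peptide, 30 mM lipid). After 5 or 120 min, the mix was diluted 1:40 in pH 7.5 SPG and plated on McCoy cells. Inclusion counts were compared with a no-drug control at the same pH and time.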

Chlamydia trachomatis [10] = experiment: Antibacterial activity against Chlamydia trachomatis serovar D after 120 mins by MCC assay in presence of simulated seminal fluid; assay type: functional; details: 2 h; how it was run: as §1
Chlamydia trachomatis [11] = experiment: Antibacterial activity against Chlamydia trachomatis serovar E after 120 mins by MCC assay in presence of simulated human serum albumin; assay type: functional; details: 2 h; how it was run: as §1
[12] = Cytotoxicity against mouse McCoy cells after 48 hrs at =<30 uM by almar blue assay; assay type: cell-based
How it was run: (§3)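 Cytotoxicity was tested by running the MCC procedure without inoculum: compound diluted in half with SPG, then diluted 1:40 onto McCoy monolayers and incubated 48 h at 37°C. Read-out by Alamar Blue, MTT and LDH kits. SPG served as negative control and Triton X-100 as positive control. Nontoxic was defined as <10% toxicity in all methods.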

Chlamydia trachomatis [13] = experiment: Antibacterial activity against Chlamydia trachomatis serovar L2 after 5 mins by MCC assay in presence of simulated human serum albumin; assay type: functional; details: serovar L2, 5 min; how it was run: as §1
Chlamydia trachomatis [14] = experiment: Antibacterial activity against Chlamydia trachomatis serovar L2 after 120 mins by MCC assay in presence of simulated human serum albumin; assay type: functional; details: serovar L2, 2 h; how it was run: as §1
Chlamydia trachomatis [15] = experiment: Antibacterial activity against Chlamydia trachomatis serovar E assessed as change in MCC at pH 4 to 8 after 5 mins by MCC assay in presence of sucrose- phosphate-glutamate buffer; assay type: functional, organism-based; how it was run: as §2
Chlamydia trachomatis [16] = experiment: Antibacterial activity against Chlamydia trachomatis serovar E assessed as change in MCC at pH 4 to 8 after 120 mins by MCC assay in presence of sucrose- phosphate-glutamate buffer; assay type: functional, organism-based; how it was run: as §2
Chlamydia trachomatis [17] = experiment: Antibacterial activity against Chlamydia trachomatis serovar D after 5 mins by MCC assay in presence of simulated human serum albumin; assay type: functional; how it was run: as §1
Chlamydia trachomatis [18] = experiment: Antibacterial activity against Chlamydia trachomatis serovar D at 1.88 mM at pH 8 after 5 mins by MCC assay in presence of sucrose- phosphate-glutamate buffer; assay type: functional, organism-based; details: in the assay text read “after 120 mins” for “after 5 mins”; how it was run: as §2
Chlamydia trachomatis [19] = experiment: Antibacterial activity against Chlamydia trachomatis serovar L2 at 3.13 mM after 120 mins relative to control; assay type: functional; details: serovar L2, 2 h
How it was run: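 Serovar L2 EBs (5 × 10⁶ IFU/ml in SPG, pH 7.5) mixed 1:1 with ten 2-fold SPG dilutions (final 50 μM top peptide, 25 mM lipid), exposed 5 or 120 min, diluted 1:40, plated on McCoy cells; fixed with methanol after 36–48 h, anti-LPS/FITC stained. Triplicate wells, three fields each, three independent days; percent inhibition versus no-drug control ± SD.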

Chlamydia trachomatis [20] = experiment: Antibacterial activity against Chlamydia trachomatis serovar E after 120 mins by MCC assay in presence of simulated vaginal fluid; assay type: functional; details: 2 h; how it was run: as §1
Chlamydia trachomatis [21] = experiment: Antibacterial activity against Chlamydia trachomatis serovar L2 at => 6.25 mM after 5 mins relative to control; assay type: functional
Chlamydia trachomatis [22] = experiment: Antibacterial activity against Chlamydia trachomatis serovar D at 1.88 mM at pH 5.5 after 5 mins by MCC assay in presence of sucrose- phosphate-glutamate buffer; assay type: functional, organism-based; details: in the assay text read “after 120 mins” for “after 5 mins”; how it was run: as §2
Chlamydia trachomatis [23] = experiment: Antibacterial activity against Chlamydia trachomatis serovar D assessed as change in MCC at pH 4 to 8 after 120 mins by MCC assay in presence of sucrose- phosphate-glutamate buffer; assay type: functional, organism-based; how it was run: as §2
Chlamydia trachomatis [24] = experiment: Antibacterial activity against Chlamydia trachomatis serovar E after 120 mins by MCC assay in presence of simulated seminal fluid; assay type: functional; details: 2 h; how it was run: as §1
Chlamydia trachomatis [25] = experiment: Antibacterial activity against Chlamydia trachomatis serovar L2 after 120 mins by MCC assay in presence of simulated seminal fluid; assay type: functional; details: serovar L2, 2 h; how it was run: as §1
Chlamydia trachomatis [26] = experiment: Antibacterial activity against Chlamydia trachomatis serovar D after 120 mins by MCC assay in presence of simulated human serum albumin; assay type: functional; details: 2 h; how it was run: as §1
Chlamydia trachomatis [27] = experiment: Antibacterial activity against Chlamydia trachomatis serovar E after 5 mins by MCC assay in presence of simulated vaginal fluid; assay type: functional; how it was run: as §1
[28] = Cytotoxicity against mouse McCoy cells after 48 hrs at =<30 uM by MCC assay; assay type: cell-based; how it was run: as §3
Chlamydia trachomatis [29] = experiment: Antibacterial activity against Chlamydia trachomatis serovar D assessed as change in MCC at pH 4 to 8 after 5 mins by MCC assay in presence of sucrose- phosphate-glutamate buffer; assay type: functional, organism-based; how it was run: as §2

In the case of `CCCCCCCCOC[C@H](O)CO`, the MCC (Chlamydia trachomatis [1]) is reported as 7.5 mM, the MCC (Chlamydia trachomatis [2]) is reported as 30 mM and the MCC (Chlamydia trachomatis [3]) is reported as 30 mM. It also gave an MCC (Chlamydia trachomatis [4]) of 30 mM, an MCC (Chlamydia trachomatis [5]) of 7.5 mM and an MCC (Chlamydia trachomatis [6]) of 7.5 mM. The MCC (Chlamydia trachomatis [7]) was 7.5 mM, the MCC (Chlamydia trachomatis [8]) was 30 mM and the Activity (Chlamydia trachomatis [9]) was “Active”. The MCC (Chlamydia trachomatis [10]) was 7.5 mM, the MCC (Chlamydia trachomatis [11]) was 7.5 mM and the Activity [12] was “Non-toxic”. For the same compound, the MCC (Chlamydia trachomatis [13]) was 30 mM, the MCC (Chlamydia trachomatis [14]) was 7.5 mM and the Activity (Chlamydia trachomatis [15]) was “Active”. For the same compound, the Activity (Chlamydia trachomatis [16]) was “Active”, the MCC (Chlamydia trachomatis [17]) was 30 mM and the Activity (Chlamydia trachomatis [18]) was “Active”. The inhibition at 3130 µM (Chlamydia trachomatis [19]) was 98.2%, the MCC (Chlamydia trachomatis [20]) was 7.5 mM and the “inhibition (INH)” value (Chlamydia trachomatis [21]) was 100%. For the same compound, the Activity (Chlamydia trachomatis [22]) was “Active”, the Activity (Chlamydia trachomatis [23]) was “Active” and the MCC (Chlamydia trachomatis [24]) was 7.5 mM. For the same compound, the MCC (Chlamydia trachomatis [25]) was 7.5 mM, the MCC (Chlamydia trachomatis [26]) was 7.5 mM and the MCC (Chlamydia trachomatis [27]) was 7.5 mM. The Activity [28] was “Non-toxic” and the Activity (Chlamydia trachomatis [29]) was “Active”.
